In brackets after ≈: the same amount, converted by molar mass. Activity calls are given as the source filed them. The rule behind the calls is not given here.
What was measured:
Pseudomonas aeruginosa = test: Antimicrobial activity against Pseudomonas aeruginosa ATCC 27853 after 24 hrs by microbroth dilution method; assay type: functional; settings: ATCC 27853, 24 h, read-out: MIC100
How it was run: (§1)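 Two-fold serial dilutions, six replicates each, inoculated with about 5 × 10^5 CFU/mL in cation-adjusted Mueller-Hinton broth 2. Incubated at 37 °C, 160 rpm, 24 h. OD600 taken at 0 and 24 h; T0 subtracted; % inhibition calculated relative to the bacteria-plus-broth control. MIC is the lowest concentration giving 100% inhibition.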

Candida albicans [1] = test: Antimicrobial activity against Candida albicans SC5314 after 24 hrs by microbroth dilution method; assay type: functional; settings: SC5314, 24 h, read-out: MIC100
How it was run: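 CLSI broth microdilution in RPMI 1640 (L-glutamine, no glucose or NaHCO3) buffered to pH 7.0 with 0.165 M MOPS. Two-fold serial dilutions inoculated with 2.5 × 10^3 yeast/mL and incubated at 35 °C for 24 h, using three plates. MIC read visually as the lowest concentration giving optically clear wells versus the drug-free control.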

Salmonella typhimurium = test: Antimicrobial activity against Salmonella typhimurium after 24 hrs by microbroth dilution method; assay type: functional, Salmonella enterica subsp. enterica serovar Typhimurium; settings: Salmonella enterica, read-out: MIC100; how it was run: as §1
Staphylococcus aureus [2] = test: Antimicrobial activity against Staphylococcus aureus A170 after 24 hrs by microbroth dilution method; assay type: functional; settings: A170, 24 h, read-out: MIC100; how it was run: as §1
Listeria monocytogenes = test: Antimicrobial activity against Listeria monocytogenes after 24 hrs by microbroth dilution method; assay type: functional; settings: read-out: MIC100; how it was run: as §1
Staphylococcus aureus [3] = test: Induction of degradation of Staphylococcus aureus A170 biofilm at 50 ug/ml assessed as concentration required for complete degradation after 24 hrs by crystal violet staining method relative to control; assay type: functional; settings: in the assay text read “after 8 hrs” for “after 24 hrs”
Staphylococcus aureus [4] = test: Induction of degradation of Staphylococcus aureus A170 biofilm at 30 ug/ml after 24 hrs by crystal violet staining method relative to control; assay type: functional; settings: in the assay text read “after 8 hrs” for “after 24 hrs”
Candida albicans [5] = test: Antibiofilm activity against Candida albicans SC5314 at 8 to 60 ug/ml after 24 hrs by crystal violet staining method relative to control; assay type: functional, organism-based
Staphylococcus aureus [6] = test: Antibiofilm activity against Staphylococcus aureus A170 at 25 ug/ml after 24 hrs by crystal violet staining method relative to control; assay type: functional, organism-based
Candida albicans [7] = test: Antimicrobial activity against Candida albicans SC5314 assessed as inhibition of hyphae formation after 24 hrs by inverted microscopy; assay type: functional, organism-based
How it was run: (§2)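 Stationary yeast cells at 6 × 10^6 cells/mL in pre-warmed hypha-inducing RPMI 1640 (2.5% fetal calf serum, 20 mM HEPES, 2 mM L-glutamine, 16 mM NaHCO3, pH 7.0). Compound at 1–50 […]. After 24 h at 37 °C, wells examined by inverted microscope for morphology and hyphae formation.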

Candida albicans [8] = test: Antimicrobial activity against Candida albicans SC5314 assessed as inhibition of germination at 10 ug/ml after 24 hrs by inverted microscopy; assay type: functional, organism-based; how it was run: as §2
Candida albicans [9] = test: Induction of degradation of Candida albicans SC5314 biofilm at 20 ug/ml after 24 hrs by XTT assay relative to vehicle-treated control; assay type: functional, organism-based; settings: in the assay text read “after 8 hrs” for “after 24 hrs”
Staphylococcus aureus [10] = test: Antibiofilm activity against Staphylococcus aureus A170 at 30 ug/ml after 24 hrs by crystal violet staining method relative to control; assay type: functional, organism-based

Row | Compound | MIC (Pseudomonas aeruginosa) | MIC (Candida albicans [1]) | MIC (Salmonella typhimurium) | MIC (Staphylococcus aureus [2]) | MIC (Listeria monocytogenes) | Activity (Staphylococcus aureus [3]) | Activity (Staphylococcus aureus [4]) | Activity (Candida albicans [5]) | Activity (Staphylococcus aureus [6]) | inhibition (Candida albicans [7]) | inhibition (Candida albicans [8]) | Activity (Candida albicans [9]) | Activity (Staphylococcus aureus [10])
1 | Oc1ccc(/C=C/c2cc(O)cc(O)c2)cc1 [RESVERATROL] | > 400 µg/mL | > 128 µg/mL | > 400 µg/mL | 100 µg/mL (≈ 438 µM) |  |  |  |  |  |  |  |  | 
2 | CCc1cc(/N=N/c2ccc(O)cc2)ccc1O | > 60 µg/mL | 30 µg/mL (≈ 124 µM) | > 60 µg/mL | 30 µg/mL (≈ 124 µM) | 50 µg/mL (≈ 206 µM) | 50 µg/mL | >60% | Active | Active |  |  | Active | 
3 | Cc1cc(/N=N/c2ccc(O)cc2)cc(C)c1O | > 60 µg/mL | 17 µg/mL (≈ 70.2 µM) | > 60 µg/mL | 20 µg/mL (≈ 82.5 µM) | 25 µg/mL (≈ 103 µM) | 50 µg/mL | 40% | Active |  |  |  | Active | Active
4 | C=CCc1cc(/N=N/c2ccc(O)cc2)cc(C)c1O | > 60 µg/mL | 15 µg/mL (≈ 55.9 µM) | > 60 µg/mL | 25 µg/mL (≈ 93.2 µM) | > 60 µg/mL | 50 µg/mL | >60% | Active | Active |  |  | Active | 

The next lines start with results.

Row | MIC (Pseudomonas aeruginosa) | MIC (Candida albicans [1]) | MIC (Salmonella typhimurium) | MIC (Staphylococcus aureus [2]) | MIC (Listeria monocytogenes) | Compound | Activity (Staphylococcus aureus [3]) | Activity (Staphylococcus aureus [4]) | Activity (Candida albicans [5]) | Activity (Staphylococcus aureus [6]) | inhibition (Candida albicans [7]) | inhibition (Candida albicans [8]) | Activity (Candida albicans [9]) | Activity (Staphylococcus aureus [10])
5 | > 60 µg/mL | 20 µg/mL (≈ 78 µM) | > 60 µg/mL | 20 µg/mL (≈ 78 µM) | 25 µg/mL (≈ 97.5 µM) | CCCc1cc(/N=N/c2ccc(O)cc2)ccc1O | 50 µg/mL | >60% | Active | Active | Dose-dependent effect | Active | Active | 
6 | > 60 µg/mL | 20 µg/mL (≈ 78.7 µM) | > 60 µg/mL | 20 µg/mL (≈ 78.7 µM) | 25 µg/mL (≈ 98.3 µM) | C=CCc1cc(/N=N/c2ccc(O)cc2)ccc1O | 50 µg/mL | >60% | Active | Active |  |  | Active | 
